The results in this text go back to ChEMBL document CHEMBL4177706, “Exploiting a water network to achieve enthalpy-driven, bromodomain-selective BET inhibitors” (Bioorg Med Chem, 2018).

One may read the IC50 as the concentration needed to halve the response being measured. A word on the Kd: it is a measure of binding affinity in units of concentration. A lower Kd goes with tighter binding. For orientation: EC50 means the concentration at which the effect is half-maximal.

The species entered for assay [1] is Homo sapiens. The assay can be described thus: Selectivity index, ratio of Kd for BRD2 bromodomain 1 (74 to 194 residues) (unknown origin to Kd for BRD2 bromodomain 2 (348 to 455 residues) (unknown origin).
Assay [2] deals with T1, Bromodomain-containing protein 2 (Homo sapiens, UniProt P25440). The assay can be described thus: Inhibition of recombinant human BRD2 bromodomain 1 (49 to 170 residues) using biotin labeled peptide substrate preincubated for 15 mins followed by substrate addition measured after 1 hr by TR-FRET assay. The format is single protein. A general note: In TR-FRET formats the signal depends on donor and acceptor labels being close together.
Target sequence in this assay (P25440 whole entry, the tested form may be a part): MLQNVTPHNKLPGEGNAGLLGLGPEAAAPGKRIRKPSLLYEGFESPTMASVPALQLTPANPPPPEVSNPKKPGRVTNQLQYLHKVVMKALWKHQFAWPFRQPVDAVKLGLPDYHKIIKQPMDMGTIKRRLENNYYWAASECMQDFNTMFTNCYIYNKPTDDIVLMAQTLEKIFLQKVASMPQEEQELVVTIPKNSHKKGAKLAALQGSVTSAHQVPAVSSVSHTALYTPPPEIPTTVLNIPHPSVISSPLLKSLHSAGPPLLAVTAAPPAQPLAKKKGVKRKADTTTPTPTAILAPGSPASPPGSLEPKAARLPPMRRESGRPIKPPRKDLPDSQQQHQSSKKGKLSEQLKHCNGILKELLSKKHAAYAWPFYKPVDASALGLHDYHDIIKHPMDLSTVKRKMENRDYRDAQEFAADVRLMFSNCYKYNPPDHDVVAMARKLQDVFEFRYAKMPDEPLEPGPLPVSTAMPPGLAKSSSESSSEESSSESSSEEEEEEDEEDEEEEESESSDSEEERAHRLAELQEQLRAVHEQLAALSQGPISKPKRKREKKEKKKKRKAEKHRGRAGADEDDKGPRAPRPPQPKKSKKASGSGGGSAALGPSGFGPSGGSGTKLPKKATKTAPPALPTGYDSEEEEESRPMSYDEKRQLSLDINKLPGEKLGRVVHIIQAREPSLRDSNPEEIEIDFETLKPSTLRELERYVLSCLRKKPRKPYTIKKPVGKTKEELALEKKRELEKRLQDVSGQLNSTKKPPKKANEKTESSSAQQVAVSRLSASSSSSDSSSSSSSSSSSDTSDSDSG

The target in assay [3] is T1, Bromodomain-containing protein 2.
Target sequence in this assay (P25440 whole entry, the tested form may be a part): as above
For assay [4] the target is unchanged. In words: Binding affinity to His-tagged BRD2 bromodomain 1 (unknown origin) by SPR assay. The format is single protein. The method in brief: (§1)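 SPR at 15 °C: poly-His BRD2 bromodomain constructs capture-coupled (Ni2+/NTA plus EDC/NHS amine coupling) to ~450–530 RU, with a reference channel. Compounds run as 3-fold series from 2 μM, in duplicate, at 150 μL/min.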
Target sequence in this assay (P25440 whole entry, the tested form may be a part): as above
A general note: Surface plasmon resonance follows binding to a sensor surface in real time, without labels.

Assay [5] has the same target. In words: Binding affinity to BRD2 bromodomain 1 (74 to 194 residues) (unknown origin) by ITC.
Target sequence in this assay (P25440 whole entry, the tested form may be a part): as above
Assay [6] is filed under the species Homo sapiens. The assay can be described thus: Selectivity index, ratio of Kd for His-tagged BRD2 bromodomain 1 (unknown origin) to Kd for His-tagged BRD2 bromodomain 2 (unknown origin). The method in brief: as §1
In the next assay the test system is HepG2. The assay can be described thus: Cytotoxicity against human HepG2 cells assessed as reduction in cell viability after 3 days by CellTiter-Glo assay. Format: cell-based.
The nature of assay [7]: Cytotoxicity against human HD-MB03 cells assessed as reduction in cell viability after 5 days by CellTiter-Glo assay. As to conditions: HD-MB03, 120 h. (ATP-based viability assays read luminescence as a measure of living cells.)
Another assay relates to LOUCY. In words: Cytotoxicity against human Loucy cells assessed as reduction in cell viability after 5 days by CellTiter-Glo assay. As to conditions: 120 h.
A short description of assay [8]: Cytotoxicity against human NALM16 cells assessed as reduction in cell viability after 5 days by CellTiter-Glo assay. The conditions noted are these: NALM16, 120 h.
The next assay has as its system BJ. In words: Cytotoxicity against human BJ cells assessed as reduction in cell viability after 3 days by CellTiter-Glo assay. The format is cell-based.
In the next assay the test system is HEK293. The assay can be described thus: Cytotoxicity against HEK293 cells assessed as reduction in cell viability after 3 days by CellTiter-Glo assay. The format is cell-based, Homo sapiens.
Assay [9] deals with T1, Bromodomain-containing protein 2. In words: Binding affinity to His-tagged BRD2 bromodomain 2 (unknown origin) by SPR assay. The method in brief: as §1
Target sequence in this assay (P25440 whole entry, the tested form may be a part): as above
The target is the same in assay [10]. The assay can be described thus: Inhibition of BRD2 in human HD-MB03 cells assessed as reduction in c-Myc protein expression after 72 hrs by Hoechst 33342 staining based immunofluorescence assay. The format is cell-based. The procedure, abridged: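 HD-MB03 cells (3000/well, supplemented neurobasal medium) treated 24 h after plating with compound at 2 nM–40 μM final for 72 h. Imaged at 10x; nuclear masks from Hoechst used to quantify MYC per nucleus.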
Target sequence in this assay (P25440 whole entry, looked up, the tested form may be a part): as the sequence (P25440 whole entry, the tested form may be a part) above

`CC(=O)N1c2ccc(-c3cccs3)cc2[C@H](NC(=O)OC(C)C)C[C@@H]1C`: the Selectivity Index in the assay filed under Homo sapiens [1] was determined as 2.9; in the assay listed under Homo sapiens [6], 1.1. The IC50 in [2] was 1770 nM; in [3], 830 nM. Also, the Kd worked out at 66 nM in assay [4] and 61.3 nM in assay [5].
Regarding `CC(=O)N1c2ccc(-c3ccc(C(=O)O)cc3)cc2[C@H](Nc2ccc(Cl)cc2)C[C@@H]1C`, the IC50 amounted to 720 nM in assay [2] and 30 nM in [3]. Moreover, the EC50 result in the assay with HepG2 is “Non-Toxic”; in [7], 200 nM; with LOUCY it was 700 nM; in [8], 310 nM; in the assay with BJ, “Non-Toxic”.
As to `Cc1sc2c(c1C)C(c1ccc(Cl)cc1)=N[C@@H](CC(=O)OC(C)(C)C)c1nnc(C)n1-2`, the EC50 entry in the assay with HepG2, in the assay with HEK293 and with BJ was “Non-Toxic” each time.
With `CC(=O)N1c2ccc(-c3cc[nH]c3)cc2[C@H](NC(=O)OC(C)C)C[C@@H]1C`, the Selectivity Index in the assay filed under Homo sapiens [1] was determined as 4.6; in the assay listed under Homo sapiens [6], 1.4. Moreover, the IC50 in [2] turned out to be 2480 nM; in [3], 410 nM. For the same compound, the results for the Kd in assay [9] and in assay [4] were 77 nM and 104 nM, respectively.
As to `CC(=O)N1c2ccc(-c3ccoc3)cc2[C@H](NC(=O)OC(C)C)C[C@@H]1C`, the values for the Selectivity Index in the assay filed under Homo sapiens [1] and in the assay listed under Homo sapiens [6] were 0.5 and 1.7, respectively. The IC50 in assay [2] was found to be 5800 nM; in assay [3] it was 1910 nM. The results for the dissociation constant (Kd) in assay [9] and in [4] were 148 nM and 245 nM, respectively.
For the compound `CC(=O)N1c2ccc(-c3ccco3)cc2[C@H](NC(=O)OC(C)C)C[C@@H]1C`, the EC50 entry in the assay on HepG2, in the assay on HEK293 and in the assay on BJ was “Non-Toxic” throughout. In addition, the inhibition entry in assay [10] is “Dose-dependent effect”.
Turning to `COc1cc(OC)c2c(=O)[nH]c(-c3cc(C)c(OCCO)c(C)c3)nc2c1` [APABETALONE], the EC50 result in the assay with HepG2, in the assay with HEK293 and in the assay with BJ was “Non-Toxic” in each case.
For `CC(=O)N1c2ccc(-c3ccsc3)cc2[C@H](NC(=O)OC(C)C)C[C@@H]1C`, the Selectivity Index in the assay filed under Homo sapiens [1] is 4.2; in the assay filed under Homo sapiens [6], 1.5. The IC50 in [2] came out at 5210 nM; in assay [3], 1080 nM. The Kd in assay [4] was determined as 105 nM; in assay [5] it was 71.7 nM.
For the compound `CCNC(=O)C[C@@H]1N=C(c2ccc(Cl)cc2)c2cc(OC)ccc2-n2c(C)nnc21` [MOLIBRESIB], the EC50 result with HepG2, in the assay on HEK293 and in the assay with BJ was “Non-Toxic” in each case.
For `CC(=O)N1c2ccc(-c3ccc[nH]3)cc2[C@H](NC(=O)OC(C)C)C[C@@H]1C`, the figures for the Selectivity Index in the assay filed under Homo sapiens [1] and in the assay listed under Homo sapiens [6] were 3.7 and 1.3, respectively. The IC50 in [2] and in [3] was 1400 nM in each case. Also, the figures for the Kd in assay [9] and in assay [4] were 74 nM and 99 nM, respectively.
